From PubChem
Tb MetRS inh = T. brucei MetRS inhibitors, primary screen, biochemical, luminescence. inhibition, % at 11.9 µM. hit rate 0.4% among 360,000. methionyl-tRNA synthetase (Trypanosoma brucei brucei). AID 624268, 2012. purified T. brucei MetRS, ATP depletion, Kinase-Glo luminescence;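 active means inhibition above a per-plate cutoff of the control wells' mean inhibition plus 3 SD, cut at about 5.5% in these data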;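 further: 0% = DMSO wells median and 100% = median of wells with control inhibitor compound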
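Test system – parasite MetRS enzyme · Reagent – substrates ATP, L-methionine and bulk Escherichia coli tRNA · Doses – 11.9 µM compound single dose, 0.9% DMSO · Times – 15 min enzyme-compound preincubation, 2 h reaction, 10 min detection, 25 °C · Signal – Kinase-Glo luminescence, ATP depletion format · Controls – DMSO-only wells as low control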
Lipid droplet = inhibitors of hepatocyte lipid droplet formation, primary screen, imaging, high-throughput imaging, BODIPY stain. AML12 mouse hepatocytes, oleate lipid droplets. inhibition, % at 6.5 µM. hit rate 0.4% among 240,000. AID 1656, 2009;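 active means lipid droplet intensity inhibited by at least 50%, with more than 500 cells counted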
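Material – mouse AML12 hepatocyte cell line, fixed after treatment · Compound dosing – one dose, 6.5 µM compound · Times – compound with oleate, overnight · Measured by – Image-based BODIPY and DAPI two-channel analysis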
HCV NS3 hel inh = inhibitors of HCV NS3 helicase, primary screen, biochemical, Cy5 molecular beacon fluorescence; hit rate 0.56% among 290,000; NS3 helicase DNA unwinding; Hepatitis C virus NS3 helicase; inhibition, % at 10.9 µM;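 active means inhibition above the mean of all tested compounds plus 3 SD, set per campaign, cut at about 35% in these data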;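 further: 0% = DMSO wells and 100% = thioflavine S control wells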
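Control set: DMSO versus 110 µM thioflavine S; Material: NS3 helicase fragment of HCV; Measured by: Cy5 fluorescence at 0 and 60 min, beacon hairpin quenching; Read-out basis: percent inhibition from t60/t0 fluorescence ratio; Times: reaction time 60 min, 25 °C; Repeats: single replicate; Compound dosing: single dose, 10.9 µM nominal final, DMSO 0.8% final.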
HCV core dimer = inhibitors of HCV core protein dimerization, primary screen, biochemical, TR-FRET, high-throughput; AID 1899, 2009; hit rate 0.33% among 300,000; inhibition, % at 5 µM; TR-FRET GST/Flag-core106 dimerization, 1536-well;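 active means inhibition above the mean of all tested compounds plus 3 SD, set per screening campaign, cut at about 45% in these data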
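assay system = GST-tagged and Flag-tagged HCV core protein residues 1-106 | controls = unlabelled core106 and no-GST-core106 wells | incubation = compound-protein-antibody incubation 4 h at 22.5 °C | probe or stimulus = Eu donor and XL665 acceptor anti-tag antibodies | read-out = % inhibition based on acceptor/donor emission ratio | signal = TR-FRET 671 and 617 nm emission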
Lipid drop inh = hepatocyte lipid droplet accumulation inhibitors, confirmation, imaging, AML12 mouse hepatocytes, single concentration, high-content; inhibition, % at 5.2 µM; shares compounds with Lipid droplet; AID 463183, 2010; hit rate 65% among 870; BODIPY lipid droplet imaging; droplets induced with 100 µM oleic acid;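 active means inhibition of lipid droplet metric at least 50%, with more than 300 cells in each of four replicates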;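 further: plate controls were DMSO with oleic acid for no effect and 5 µM Triacsin-C for full effect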
AML12 tox img = AML12 hepatocyte cytotoxicity, counter-screen for hepatic lipid droplet formation project, imaging, DAPI nuclear morphology imaging; shares compounds with Lipid droplet; AML12 mouse hepatocytes; stronger effect = higher value; cells fed 100 µM oleate overnight; z-score at 5 µM; hit rate 3% among 870; AID 463200, 2010; in the data active means z-score above about 6.3;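 further: compound exposure lasted overnight at 37 °C before fixation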
AML12 tox conf = AML12 hepatocyte cytotoxicity, confirmation, cytotoxicity control for hepatic lipid droplet formation project, cell-based, single concentration; shares compounds with Lipid droplet; AML12 mouse hepatocyte viability, ATP luminescence; cells loaded with 100 µM oleic acid; cytotoxicity, % at 50 µM; 530 tested, under 10 active;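 active means cytotoxicity above 50% in each of four replicates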;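 further: compound exposure lasted overnight at 37 °C before the ATP read; 0% = DMSO-treated cells and 100% = wells with no cells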
The depositor's hits bear a star; x = no result shown. Hits are enriched below; roughly 1.3% of the tested compounds scored in any of these assays.

SMILES | Tb MetRS inh | Lipid droplet | HCV NS3 hel inh | HCV core dimer | Lipid drop inh | AML12 tox img | AML12 tox conf
COc1ccc(S(=O)(=O)N2CCOCC2)cc1NC(=O)c1ccccc1-c1ccc(C(F)(F)F)cc1 | 1 | -17 | -3 | 11 | x | x | x
O=C(NC(=S)Nc1ccccn1)c1ccc([N+](=O)[O-])cc1 | 0 | 2 | 2 | -9 | x | x | x
CC(C)Oc1ccc2ccccc2c1CNC[C@H]1O[C@@H](n2ccc(N)nc2=O)[C@H](O)[C@@H]1O | -1 | x | x | x | x | x | x
COc1ccc(Cl)cc1CNCCCSc1ncccn1 | -1 | 50* | -4 | x | 20 | 0.24 | x
CSc1ccccc1NC(=O)CSc1cccc[n+]1[O-] | 0 | x | x | x | x | x | x
COc1cccc(NC(=O)COC(=O)c2ccccc2SCC(=O)N2CCCC2)c1 | 0 | x | x | 2 | x | x | x
Clc1cccc(Nc2nc(-c3ccncc3)cs2)c1 | 2 | 91* | -13 | 3 | 58 | 17* | x
COc1cc2c(cc1OC)C1(NCC2)C(=O)Nc2ccccc21 (stereo not drawn) | -1 | x | 0 | 1 | x | x | x
CCOc1ccc(-c2cc(C(=O)Nc3cccc(C(F)(F)F)c3)[nH]n2)c(C)c1 | 0 | x | x | x | x | x | x
CCCC1(c2ccccc2)NC(=O)N(CC(=O)Nc2cc(C)ccc2OC)C1=O (stereo not drawn) | 0 | 56* | -21 | 7 | 87* | -0.48 | 13
CCCn1nc2cc(C(=O)NCc3ccc(OC(F)(F)F)cc3)ccc2c1OCC | 0 | 67* | -6 | 7 | 98* | -0.66 | 6
CCC(Sc1nc2ccsc2c(=O)n1-c1ccc(Cl)c(C)c1)C(=O)NCc1ccco1 (stereo not drawn) | 0 | 54* | 7 | 10 | 64* | 0.076 | x
COc1ccc(NC(=O)CCC(=O)Nc2cc(OC)c(NC(=O)c3cccs3)cc2OC)cc1 | -1 | 71* | -5 | 12 | 109* | 0.035 | 9
CCOc1ccc(C(C)NC(=O)Cc2ccccc2F)cc1OCC (stereo not drawn) | 0 | 50* | 5 | -1 | 93* | 0.4 | 10
CC[N+]1(CC)CC2CCC(C)(C1)C2(C)C (stereo not drawn) | -1 | -6 | 17 | 1 | x | x | x
O=C1NC[C@@H](CCCCN2C[C@H](Cc3ccc(O)cc3)N(CC3CCCCC3)C(=O)C2=O)N(CCC2CCCCC2)C1=O | 0 | x | x | x | x | x | x
O=C1/C(=C/c2ccc([N+](=O)[O-])cc2)CCC1C1CCCC1 (stereo not drawn) | -1 | 54* | 8 | 0 | 15 | -0.71 | x
CN(C)c1ccc(NC2=C([N+](=O)[O-])CS(=O)(=O)C2)cc1 | -2 | 84* | 12 | -11 | 15 | -0.0095 | x
c1ccc(CSc2nnc(-c3ccco3)n2Cc2ccco2)cc1 | 0 | x | -6 | 0 | x | x | x
COc1ccc2nc(N=Nc3c(O)ccc4ccccc34)sc2c1 | x | 50* | -3 | x | 6 | -0.12 | x
C/C(=N\Nc1ccc(S(=O)(=O)Nc2ccc(Cl)cc2)cc1[N+](=O)[O-])c1ccc(N2CCOCC2)cc1 | -1 | 88* | 5 | 14 | 65 | -0.29 | 11
COc1ccc(/C=N\NC(=O)c2ccccc2F)cc1COc1ccc(F)cc1F | 0 | -159 | -13 | 2 | x | x | x
O=C(Cc1ccccc1)Nc1ccc(NC(=O)c2ccccc2)nc1 | 1 | 8 | -2 | 2 | x | x | x
COC(=O)c1ccc(NS(=O)(=O)c2ccc3c(c2)n(C)c(=O)n3C)cc1 | 0 | 53* | -1 | -7 | 16 | 0.16 | x
CCCCSc1nnc(-c2c[nH]c3ccccc23)n1C | 2 | x | 3 | 14 | x | x | x
SMILES | Tb MetRS inh | Lipid droplet | HCV NS3 hel inh | HCV core dimer | Lipid drop inh | AML12 tox img | AML12 tox conf
CCN(c1ccc(C(=O)CSc2nnc(C3CC3)n2C2CC2)cc1)S(C)(=O)=O | 0 | x | x | x | x | x | x
CCCCN(CCCNC(=O)CN1C(=O)COc2ccccc21)c1ccccc1 | 0 | 53* | -3 | -1 | 103* | -0.38 | 4
CCCCN(C(=O)CCC(=O)Nc1cc(C)on1)C(C(=O)NC1CCCC1)c1ccc(OCC)cc1 (stereo not drawn) | 0 | 74* | 2 | 13 | 91* | -0.33 | 9
O=c1[nH]c(=O)n2ncnc2[nH]1 | 0 | x | x | x | x | x | x
CCOc1ccc(CCNC(=O)CCOc2cc(C)ccc2C)cc1OCC | 0 | 98* | -8 | 9 | 111* | -0.47 | 15
CCOC(=O)C(Cc1ccc(NC(=O)/C(=C/c2ccccc2)NC(=O)c2ccccc2)cc1)N1C(=O)c2ccccc2C1=O (stereo not drawn) | 0 | x | -2 | 58* | x | x | x
O=[N+]([O-])c1cc2c(c(CSc3nnc(Nc4ccccc4)s3)c1)OCOC2 | 0 | 64* | -5 | 16 | 93* | -1.6 | 9
C[C@H]1CN([C@@H](C)CO)C(=O)CCCn2cc(nn2)CO[C@@H]1CN(C)C(=O)NC1CCCCC1 | -1 | x | x | x | x | x | x
CCOc1ccc(C(=O)Nc2ccc(NC(=S)NC(=O)CC)cc2)cc1Cl | 0 | 50* | 0 | 4 | 102* | 0.14 | 7
COc1ccc(-c2csc(NC(=O)c3ccc(OCC(=O)N4CCOCC4)c(OC)c3)n2)cc1OC | 0 | 71* | 4 | -5 | 96* | 0.43 | 25
O=C(O)CCCC(=O)Nc1cccc(-c2nc3ccccc3[nH]2)c1 | 0 | x | 1 | 2 | x | x | x
CN(C)CCCN(C(=O)c1ccc2ccccc2c1)c1nc2cc3c(cc2s1)OCO3 | 0 | 55* | -38 | -11 | -2 | -0.11 | x
Nc1ccc(C(=O)OCc2nc3cc4ccccc4cc3[nH]2)cc1 | 3 | -8 | -7 | 2 | x | x | x
CC(/C=N/NC(=O)c1cc(-c2ccccc2)nc2ccccc12)=C\c1ccco1 | 0 | -130 | 1 | 51* | x | x | x
CCOc1ccc(CCNC(=O)COC(=O)/C=C/c2ccc(OC)c(OC)c2)cc1OCC | -1 | 94* | -6 | -1 | 109* | -0.73 | 7
